# Bioassay records as filed in PubChem BioAssay.
# UBC13 polyUb: UBC13 polyubiquitin chain formation inhibitors, primary screen, biochemical, TR-FRET, uHTS. Ubiquitin-conjugating enzyme E2 N (Homo sapiens), P61088. AID 485273, 2010. inhibition, % at 20 µM. 330,000 compounds, 0.47% hits; in the data active = inhibition above about 45%, passing the limit was not always enough
# EBNA-1 inhibitor: EBNA-1 DNA-binding inhibitors, primary screen, biochemical, fluorescence polarization. 300,000 compounds, 0.34% hits. inhibition, % at 14.8 µM; in the data active = inhibition above about 28%
# PfG6PD inh: PfG6PD enzyme inhibitors, primary screen, biochemical, fluorescence intensity, uHTS; PfGluPho enzyme, NADPH resazurin-diaphorase fluorescence; glucose-6-phosphate dehydrogenase-6-phosphogluconolactonase (Plasmodium falciparum 3D7); inhibition, % at 20 µM; 350,000 compounds, 0.78% hits;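 active = inhibition reaching at least a set limit at 20 µM in the primary screen, cut at about 59% in these data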;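 note: 0% = DMSO wells with substrate and 100% = DMSO wells lacking glucose-6-phosphate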
# Apaf1 inhib: inhibitors of human Apaf-1 apoptosome, primary screen, biochemical, DEVD-Rh110 fluorescence, uHTS. Apoptotic protease-activating factor 1 (Homo sapiens), O14727. reconstituted apoptosome caspase-3 activity. inhibition, % at 20 µM. 330,000 compounds, 0.71% hits; active = inhibition of at least 40% at 20 µM;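 note: plate controls were DMSO wells for no effect and DEVD-CHO caspase inhibitor wells for full effect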
#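 Material: reconstituted apoptosome with Apaf-1, cytochrome c, caspase-9, procaspase-3, dATP. Technique: Rh110 fluorescence intensity. Buffer or medium: pH 7.5 Hepes buffer with CHAPS, BSA, DTT. Times: 30 min plus 50 min, RT.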
# PfM18AAP inh-1: PfM18AAP inhibitors, malaria aminopeptidase, primary screen, biochemical, QFRET, recombinant enzyme | 290,000 compounds, 1.2% hits | AID 1822, 2009 | inhibition, % at 7.35 µM | H-Glu-NHMec fluorogenic cleavage | M18 aspartyl aminopeptidase (Plasmodium falciparum 3D7);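 active = inhibition above the campaign mean inhibition over all tested compounds plus 3 SD, cut at about 28% in these data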;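 note: 0% = plate median of test compound wells and 100% = 2 mM ZnCl2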
# ZTA DNA inh: blocks Epstein-Barr virus ZTA, an EBNA-1 counter-screen; ZTA-DNA binding, fluorescence polarization; inhibition, % at 11 µM; 320,000 compounds, 0.15% hits; in the data active = inhibition above about 33%
# PfM18AAP inh-2: PfM18AAP inhibitors, malaria aminopeptidase, confirmation, biochemical, QFRET, recombinant enzyme, triplicate; shares compounds with PfM18AAP inh-1; H-Glu-NHMec fluorogenic cleavage; inhibition, % at 7.35 µM; 2,400 compounds, 28% hits;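 active = mean inhibition over replicate wells above the hit cutoff set for the earlier primary screen, cut at about 29% in these data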;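 note: 0% = median of test compound wells and 100% = 2 mM ZnCl2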
# CTSL1 counter: cathepsin L1 inhibitors, retest, confirmation, counter-screen for PFM18AAP inhibitor project, biochemical, QFRET, triplicate. shares compounds with PfM18AAP inh-1. purified cathepsin L1, Z-Leu-Arg-MCA fluorescence. inhibition, % at 5.96 µM. 2,400 tested, under 10 active. AID 2178, 2009;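 active = average inhibition across replicates above the hit cutoff set in the earlier primary screen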;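 note: 0% = median of test compound wells and 100% = Z-Phe-Ala-diazomethylketone 1 µM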
# Starred values were filed as active, the others as inactive; x = not tested or not shown. Sampled rows, rich in hits. Any-hit rate of the full collection: about 2.9%.
SMILES,UBC13 polyUb,EBNA-1 inhibitor,PfG6PD inh,Apaf1 inhib,PfM18AAP inh-1,ZTA DNA inh,PfM18AAP inh-2,CTSL1 counter
O=C1CC(c2ccccc2)CN1C(=O)c1cncc(Br)c1 (stereo unspecified),-2,-3,0,-2,1,-2,x,x
CCOC(=O)c1c(C)nc2c(c1-c1ccccc1)C(=O)c1ccccc1-2,-4,-22,-4,27,8,-11,x,x
Cc1ccc(NC(=O)c2sc3ncn(CC(=O)N4CCN(c5ccccn5)CC4)c(=O)c3c2C)cc1F,4,-2,9,1,6,-8,x,x
COc1ccccc1S(=O)(=O)Cc1ccc(C(=O)NCCCN2CCN(c3ccc(F)cc3)CC2)o1,-2,-4,1,3,-5,-12,x,x
COc1ccc(OC)c(-c2c3cc(O)c(=O)cc-3oc3cc(O)c(O)cc23)c1,x,20,37,x,45*,6,26,4
CCN(Cc1ccccc1)C(=O)COc1cc(=O)n(CC)c2ccccc12,-11,2,-7,17,0,-11,x,x
NNC(=O)c1cc(O)c(O)c(O)c1,18,-22,58,1,65*,-2,44*,-4
O=[N+]([O-])c1cc2c(cc1/C=N\NS(=O)(=O)c1ccccc1)OCO2,0,-12,58,-16,48*,15,4,-5
Cc1c(C(=O)Nn2cnnc2)oc2ccccc12,-5,-2,10,9,81*,-9,76*,-3
CC(=O)Nc1ccc(C(=O)COC(=O)C2CC2)c(F)c1,0,x,-23,2,x,x,x,x
O=C(c1ccccc1Br)N1CCc2c([nH]c3ccccc23)C1,2,8,12,16,5,2,x,x
COc1ccc(C(=O)NCC(=O)OCC(=O)N2CCC(C)CC2)cc1OC,-5,-10,1,9,-9,-13,x,x
O=C(NNc1cc(Cl)cc(Cl)c1)c1cccs1,6,1,16,2,37*,-12,33*,2
O=Cc1ccc(O)c(O)c1,8,-2,-27,-12,48*,-1,31*,-1
O=C(NC1CCCCCC1)c1ccc[nH]c1=S,-7,2,34,-15,53*,-7,0,0
CCc1c(C)sc(NC(=O)/C=C/C(=O)O)c1C(N)=O,4,7,-4,-11,34*,12,-42,-1
O=C(NNc1nc2cc3c(cc2s1)OCO3)c1ccccc1,5,-8,49,4,48*,-2,24,-5
CC(=O)N1CCN(S(=O)(=O)c2ccc(C)cc2)C1c1ccc(N(C)C)cc1 (stereo unspecified),-5,-3,0,6,36*,16,-27,-1
Cc1ccc(C(=O)NCC(C)NC(=O)c2ccc(C)c(C)c2)cc1C (stereo unspecified),1,7,-3,-4,x,-2,x,x
Cc1nn(-c2ccccc2)c2c1C(c1ccc([N+](=O)[O-])cc1)C(C#N)=C(N)O2 (stereo unspecified),1,14,13,9,28,0,0,-1
CN(C)c1ccc(/C=N\NC(=O)CC#N)cc1,-4,7,11,-7,50*,-2,-34,3
COc1c(Cl)cccc1-c1cn2ccccc2n1,11,2,44,-15,5,2,x,x
O=C(CCc1ccccc1)OCC(=O)c1ccc([N+](=O)[O-])cc1,-4,-14,41,-16,46*,-23,-25,-5
O=C(Nn1cnnc1)c1ccc(F)cc1,2,4,-7,3,32*,-2,16,1
FC(F)(F)Oc1ccc(NC(=S)Nc2ccccc2N2CCOCC2)cc1,4,-8,6,1,5,-13,x,x
SMILES,UBC13 polyUb,EBNA-1 inhibitor,PfG6PD inh,Apaf1 inhib,PfM18AAP inh-1,ZTA DNA inh,PfM18AAP inh-2,CTSL1 counter
Cc1cc[n+](CC[n+]2ccc(C)cc2)cc1,-3,5,-7,19,x,-20,x,x
CCN(CC)c1cccc(OC2=NS(=O)(=O)c3ccccc32)c1,7,4,43,3,36*,7,2,1
COc1cc(/C=N\Nc2nc3ccccc3o2)cc(OC)c1OC,-10,2,18,-4,10,8,x,x
Oc1ccc(/C=N/N(c2ccccc2)c2ccccc2)c(O)c1O,-12,-7,x,32,48*,-4,-15,-8
COc1cccc(OCCNS(=O)(=O)c2ccccc2[N+](=O)[O-])c1,12,x,27,3,x,x,x,x
O=C(Nc1nc(-c2ccccc2)cs1)Nc1ccc(F)cc1F,4,-7,3,0,-14,-15,x,x
CC(C)CC(=O)NC(=S)NNC(=O)c1ccc([N+](=O)[O-])cc1,-16,2,-26,4,19,-16,x,x
Oc1ccc(/C=N/N(c2ccccc2)c2ccccc2)cc1O,-6,-7,39,9,67*,0,42*,-8
C/C(=N/Nc1nc(-c2ccccc2)cc(-c2ccc(F)cc2)n1)c1cccc(N)c1,4,-1,15,23,36*,12,-8,3
CCOC(=O)CN1NC2(CCC(C)CC2)NC1=S (stereo unspecified),-3,-13,21,6,43*,-3,-48,-3
Cc1cc(C)cc(OCC(=O)Nc2nc(-c3cccnc3)cs2)c1,-2,13,35,-8,44*,-1,-3,-4
CCN(CC(=O)NCc1cccs1)C(=O)c1cccc(S(=O)(=O)Nc2ccccc2Cl)c1,-2,0,-23,9,x,-2,x,x
O=[N+]([O-])c1ccc(-c2ccn[nH]2)o1,-8,7,-4,-3,40*,-3,-44,-9
CCN(CC)c1ccc(N)cc1S(=O)(=O)Nc1ccc(OC)cc1,15,7,13,-18,-21,-7,x,x
COc1ccc(NC(=O)C(C)Sc2nnc3c4c(nc(-c5ccc(OC)cc5)n23)CC(C)(C)OC4)cc1 (stereo unspecified),2,2,0,15,-2,0,x,x
C=CCn1c(SCC(=O)c2ccc(O)c(O)c2)nnc1-c1cccnc1,4,-3,-33,-5,54*,-15,22,5
COc1ccc2c3c(cccc13)C(=O)CC2,x,x,43,x,23,x,x,x
CCOc1ccccc1/C=N/Nc1nc2c(N)ncnc2n1[C@H]1O[C@@H](CO)[C@H](O)[C@@H]1O,-7,-2,-9,-13,36*,-4,-25,4
Cc1ccc(-c2csc3ncn(CC(=O)NCC(c4ccco4)N4CCCC4)c(=O)c23)cc1 (stereo unspecified),10,x,1,1,x,-16,x,x
CCOc1ccc(/C=N/NC(=O)c2ccc(Cn3cc([N+](=O)[O-])cn3)o2)cc1,-15,3,-26,5,-6,-2,x,x
O=C(CSc1cn[nH]n1)Nc1cccc(C(=O)O)c1,1,9,56,2,54*,3,12,-6
